An excerpt weighted towards active compounds, which were near 3% of everything screened.
ANO1 activ: activates or potentiates the mouse TMEM16A chloride channel; AID 623877; Q8BHY3; B-score at 10 µM; 340,000 tested, 0.3% active; HEK293 TMEM16A/YFP-H148Q/I152L, iodide quench fluorescence; active compounds read low;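 active = fluorescence-ratio B-score plate-corrected deviation score at least 3 library SD below zero, with starting fluorescence score within 5 deviations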;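 note: channel opened by trigger with iodide after compound preincubation; score built on the fluorescence ratio of max minus min over baseline; more negative score means more quench and so TMEM16A activation or potentiation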
TMEM16A inh: mouse TMEM16A channel inhibition, primary screen; AID 588511; Q8BHY3; normalized B-score (activity score, 25-100; higher = stronger inhibition) at 10 µM; HEK293 TMEM16A/YFP iodide influx fluorescence, ionomycin; 310,000 tested, 1.2% active;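 active = ratio plate-corrected score three or more library SD toward inhibition, starting fluorescence score within five deviations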;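 note: score derived from kinetic fluorescence span divided by baseline fluorescence per well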
SR-BI HDL uptake: mouse SR-BI HDL lipid transfer inhibition; 320,000 tested, 0.96% active; inhibition, % at 12.5 µM; ldlA[mSR-BI] CHO cells, DiI-HDL uptake fluorescence, 3 h;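 active = mean replicate inhibition of at least 70% and a set share of replicates each scoring 70 or more; inconclusive = meets just one of the two criteria; inactive = fails both criteria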
SR-BI DiI-HDL act: SR-BI HDL lipid transfer activation; CHO ldlA[mSR-BI] cells, DiI-HDL uptake fluorescence, 3 h; 100 = double the neutral-control signal; activation, % at 12.5 µM; 320,000 tested, 0.096% active; AID 504775;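 active = mean replicate activation of at least 60% and every replicate at or above 60%; inconclusive = mean or all-replicate condition met, but not both; inactive = mean below 60% and not all replicates reaching 60%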
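Test system: SR-BI-overexpressing, LDLR-lacking CHO cells; Also added: labelled HDL, 10 µg/mL; Measured by: bottom-read cell fluorescence after medium removal, ex 550/em 595 nm; Timing: 3 h uptake period with compound, 37 °C; Buffer or medium: F12, 0.5% BSA, 25 mM HEPES; Doses: single compound concentration, delivered by pin transfer.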
Kir21 inh: inhibitors of mouse Kir2.1 inward-rectifier potassium channel | P35561 | HEK293-Kir2.1, FluxOR thallium flux fluorescence; active compounds read low | B-score at 10 µM | 310,000 tested, 0.85% active;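 active = fluorescence ratio B-score at or below minus 3 SD of library scores, with starting-brightness B-score within 2 SD, cut at about -4.2 in these data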;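 note: channel flux triggered by added potassium and thallium sulfate stimulus; B-score of peak minus minimum fluorescence over baseline after thallium stimulus; more negative B-score means stronger Kir2.1 block with less thallium influx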
Target sequence (P35561 whole entry, looked up): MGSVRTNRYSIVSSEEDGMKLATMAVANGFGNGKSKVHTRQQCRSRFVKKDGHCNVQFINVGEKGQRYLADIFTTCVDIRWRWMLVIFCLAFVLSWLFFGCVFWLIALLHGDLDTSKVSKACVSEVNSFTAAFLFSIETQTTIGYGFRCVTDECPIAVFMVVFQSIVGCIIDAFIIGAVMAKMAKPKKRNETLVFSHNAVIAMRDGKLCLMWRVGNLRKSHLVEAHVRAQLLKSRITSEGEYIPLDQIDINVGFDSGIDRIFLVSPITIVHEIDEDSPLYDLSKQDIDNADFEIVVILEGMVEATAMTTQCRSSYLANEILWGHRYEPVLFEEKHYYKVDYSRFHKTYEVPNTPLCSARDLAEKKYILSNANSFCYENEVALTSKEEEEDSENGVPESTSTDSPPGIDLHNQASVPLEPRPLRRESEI
DNA FID counter: displaces DNA intercalator in HCV helicase counter-screen. DNA fluorescent intercalator displacement, fluorescence. inhibition, % at 7.9 µM. 290,000 tested, 0.17% active; in the data active = inhibition above about 37%;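 note: higher means more ethidium bromide displaced from hairpin DNA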
TMEM16A reconf: TMEM16A (mouse) chloride channel inhibition, re-confirmation; shares compounds with TMEM16A inh; HEK293 TMEM16A/YFP-H148Q, iodide quench fluorescence; ionomycin added to raise cell calcium; inhibition, % at 10 µM; 2,300 tested, 39% active;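 active = mean duplicate percent inhibition, scaled so buffer wells are 0 and the reference blocker 100, over three buffer SD above buffer mean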
HEK293 Ca mobil: alters calcium mobilization in TMEM16A HEK293 cells, counter-screen; shares compounds with TMEM16A inh; TMEM16A/YFP HEK293, Fluo4 calcium mobilization; calcium response (% of ionomycin), % at 10 µM; 2,300 tested, 2% active; AID 652231;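 active = duplicate-averaged calcium signal over 20% of the ionomycin maximum, relative to buffer baseline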;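 note: each well's signal is peak minus trough fluorescence divided by its pre-addition baseline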
Parental YFP cnt: counter-screen for TMEM16A inhibitors: effect in parental YFP-HEK293 cells; YFP ratio F(max-min)/F0 at 10 µM; iodide YFP quench, ionomycin; shares compounds with TMEM16A inh; AID 652233; 2,300 tested, under 10 active;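 active = yellow fluorescent protein signal ratio exceeding the buffer control mean by over 5 SD of those controls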;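 note: ratio is mean of duplicate wells from kinetic YFP trace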
ClC-1 inh: rat ClC-1 inhibition, TMEM16A specificity screen; ratio percent, % at 10 µM; CHO ClC-1-YFP, iodide influx fluorescence quench; iodide control reads 0, buffer control 100; 2,300 tested, under 10 active; shares compounds with TMEM16A inh; AID 652236;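 active = duplicate-mean ratio percent above the mean of iodide-only control wells, which defines zero, plus 5 of their SD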;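 note: higher percent means stronger block of ClC-1 iodide influx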
Of the large screens only hits and unclear results are named; the others gave an inactive call (follow-up assays come after a bar, where shown).

COc1ccc(S(=O)(=O)N2CCN(Cc3ccc(Cl)cc3)CC2)cc1	none
Cc1noc(C)c1COC(=O)c1cccc(S(=O)(=O)N2c3ccccc3CC2C)c1 (stereo unspecified)	TMEM16A inh 100 | TMEM16A reconf 25.0% | HEK293 Ca mobil inactive | Parental YFP cnt inactive | ClC-1 inh inactive
COc1ccc(/C=N/NC(=O)c2cccc(NC(=O)c3ccccc3Cl)c2)cc1OC	none
Cc1ccc(C2=NS(=O)(=O)N(C)C(C(=O)Nc3ccc4c(c3)OCO4)=C2)cc1	TMEM16A inh 25 | TMEM16A reconf inactive | HEK293 Ca mobil inactive | Parental YFP cnt inactive | ClC-1 inh inactive
CC(C)CCN(C)C1CCN(S(=O)(=O)c2cccc(C(F)(F)F)c2)CC1	none
CCC1CCc2sc(C(=O)N3CCCN(C)CC3)cc2C1 (stereo unspecified)	none (no result: SR-BI DiI-HDL act)
Cc1ccc(C(=O)Nc2nc(=O)n(C(=O)c3ccccc3C)s2)cc1	TMEM16A inh 25 (no result: Kir21 inh) | TMEM16A reconf 26% | HEK293 Ca mobil inactive | Parental YFP cnt inactive | ClC-1 inh inactive
O=C(c1ccc(COc2ccc3c(c2)CCC3)o1)N1CCN(c2ccccc2)CC1	TMEM16A inh 100 (no result: SR-BI HDL uptake, SR-BI DiI-HDL act) | TMEM16A reconf inactive | HEK293 Ca mobil inactive | Parental YFP cnt inactive | ClC-1 inh inactive
CSCCC(NS(=O)(=O)c1ccc2c(c1)oc(=O)n2C)C(=O)NCc1ccc(C)cc1 (stereo unspecified)	none (no result: SR-BI HDL uptake, SR-BI DiI-HDL act)
O=C(COc1ccc(Nc2ccccc2)cc1)Nc1ccncc1	TMEM16A inh 100 (no result: DNA FID counter) | TMEM16A reconf 18% | HEK293 Ca mobil inactive | Parental YFP cnt inactive | ClC-1 inh inactive
CCCCNC(=S)Nc1ccc2nc(N3CCN(CC)CC3)cc(C)c2c1	none (no result: ANO1 activ)
CCOC(=O)N1CCC(NC(=O)CSCc2nc(-c3ccccc3Cl)oc2C)CC1	none
O=S(=O)(c1ccc2ccccc2c1)N1CCN(c2ccc(O)cc2)CC1	none (no result: TMEM16A inh, Kir21 inh, DNA FID counter)
COc1ccc(Cn2c(=O)[nH]c3cc(C(=O)N4CCN(Cc5ccccc5)CC4)ccc3c2=O)cc1	TMEM16A inh 25 | TMEM16A reconf inactive | HEK293 Ca mobil inactive | Parental YFP cnt inactive | ClC-1 inh inactive
CC1CCN(CCOc2ccccc2-c2ccccc2)CC1	none
COc1ccc(Br)cc1/C(C)=N/NC1=NCCN1	TMEM16A inh 100 | TMEM16A reconf 20% | HEK293 Ca mobil inactive | Parental YFP cnt inactive | ClC-1 inh inactive
COc1ccc(N2C(=NC(=O)c3ccc(Br)cc3)SC3CS(=O)(=O)CC32)cc1 (stereo unspecified)	none (no result: TMEM16A inh, Kir21 inh, DNA FID counter)
Cc1cccc(NC(=O)CNC(=O)COC(=O)C2CC2C)c1C (stereo unspecified)	none (no result: TMEM16A inh, Kir21 inh, DNA FID counter)
O=C(Nc1ncc([N+](=O)[O-])s1)c1cccs1	TMEM16A inh 25 | TMEM16A reconf 24% | HEK293 Ca mobil inactive | Parental YFP cnt inactive | ClC-1 inh inactive
O=C(O)C1=CC[C@@H](c2ccc(Cl)cc2)N(S(=O)(=O)c2ccc(Cl)cc2)C1	none (no result: Kir21 inh, DNA FID counter)
O=C(NCC1(N2CCOCC2)CCCCC1)c1ccc(Cl)c(S(=O)(=O)NCc2ccco2)c1	TMEM16A inh 100 | TMEM16A reconf inactive | HEK293 Ca mobil inactive | Parental YFP cnt inactive | ClC-1 inh inactive
O=C(CCNc1ccc(F)c(Cl)c1)c1ccco1	none
COc1ccc2c(c1)c(CC(=O)Nc1ccc(C(C)=O)cc1)c(C)n2C(=O)c1ccc(Cl)cc1	none
CC1CCCN(C(=O)COC(=O)Cc2c(F)cccc2Cl)C1 (stereo unspecified)	none
CC(Oc1ccccc1)C(=O)Nc1nnc(S(=O)(=O)Nc2ccccc2)s1 (stereo unspecified)	TMEM16A inh 100 | TMEM16A reconf inactive | HEK293 Ca mobil inactive | Parental YFP cnt inactive | ClC-1 inh inactive
CN1CCN(c2nc3c(c(=O)[nH]c(=O)n3C)n2Cc2cccc(Br)c2)CC1	none (no result: SR-BI HDL uptake, SR-BI DiI-HDL act)
COc1cccc(OC)c1-c1nn2c(-c3ccccc3Cl)nnc2s1	none | TMEM16A reconf inactive | HEK293 Ca mobil inactive | Parental YFP cnt inactive | ClC-1 inh inactive
CCOC(=O)c1ccc(NC(=O)CCNS(=O)(=O)c2cccs2)cc1	none (no result: SR-BI HDL uptake, SR-BI DiI-HDL act)
COc1ccc(NC(=O)COc2cc(C)cc(C)c2)cc1S(=O)(=O)N1CCCCC1	TMEM16A inh 25 (no result: DNA FID counter) | TMEM16A reconf inactive | HEK293 Ca mobil inactive | Parental YFP cnt inactive | ClC-1 inh inactive
CN(c1ccccc1)S(=O)(=O)c1ccc(NC(=O)c2nc(S(C)(=O)=O)ncc2Cl)cc1	ANO1 activ -5.5, TMEM16A inh 25, Kir21 inh -4.5 | TMEM16A reconf 18% | HEK293 Ca mobil inactive | Parental YFP cnt inactive | ClC-1 inh inactive
CCCN1CCCc2ccccc21	none
O=C(Nc1cc([N+](=O)[O-])ccc1C(=O)Nc1cccnc1)c1ccccc1	none
Cc1cccc(S(=O)(=O)Nc2nc3ccccc3nc2Nc2ccc3c(c2)OCO3)c1	TMEM16A inh 25 | TMEM16A reconf 20% | HEK293 Ca mobil inactive | Parental YFP cnt inactive | ClC-1 inh inactive
CCOc1ccc(S(=O)(=O)N2CCCCC2)c2ccccc12	TMEM16A inh 25 | TMEM16A reconf inactive | HEK293 Ca mobil inactive | Parental YFP cnt inactive | ClC-1 inh inactive
Cc1ccc(S(=O)(=O)Cn2nnnc2C(c2ccccc2)N2CCN(c3ncccn3)CC2)cc1 (stereo unspecified)	TMEM16A inh 25 | TMEM16A reconf inactive | HEK293 Ca mobil inactive | Parental YFP cnt inactive | ClC-1 inh inactive
Cc1c(CN(C)C(=O)c2sc3cc(Cl)ccc3c2Cl)cnn1C	TMEM16A inh 100 | TMEM16A reconf 34% | HEK293 Ca mobil inactive | Parental YFP cnt inactive | ClC-1 inh inactive
Cc1cc(OCC(=O)Nc2ccncc2)c(C)cc1Br	TMEM16A inh 25 | TMEM16A reconf 34% | HEK293 Ca mobil inactive | Parental YFP cnt inactive | ClC-1 inh inactive
Cn1c(N=Cc2ccc([N+](=O)[O-])cc2)c(N)c(=O)n(C)c1=O	none (no result: TMEM16A inh, Kir21 inh, DNA FID counter)
CCn1c(=O)n(CC)c2cc(S(=O)(=O)N3CCC(c4ccccc4)CC3)ccc21	TMEM16A inh 100 | TMEM16A reconf inactive | HEK293 Ca mobil inactive | Parental YFP cnt inactive | ClC-1 inh inactive
CC(C)CCOc1cccc(OCC(=O)Nc2ccncc2)c1	TMEM16A inh 25 | TMEM16A reconf 17% | HEK293 Ca mobil inactive | Parental YFP cnt inactive | ClC-1 inh inactive
O=C(c1cc(-c2ccc(F)cc2)no1)N1CCN(Cc2ccc3c(c2)OCO3)CC1	none
COc1ccc(CCNC(=O)c2ccc(Cl)cc2)cc1OC	none
COc1ccc(Cl)cc1NC(=O)CN(C)CC(=O)N1CC(=O)Nc2ccccc21	none (no result: TMEM16A inh, Kir21 inh, DNA FID counter)
